Experiments:
[1] = system: Plasmodium falciparum; test: In vitro antimalarial activity for Plasmodium falciparum; assay type: functional, organism-based
How it was run: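 Chloroquine-sensitive P. falciparum FCR-3 strain cultured in vitro; EC50 determined.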

[2] = Mean of EC50 value for FM3A cells/ mean of EC50 value for Plasmodium falciparum; assay type: functional
How it was run: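 Selectivity is the mean EC50 against FM3A mouse mammary tumor cells divided by the mean EC50 against P. falciparum FCR-3.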

[3] = system: FM3A; test: in vitro cytotoxicity against mouse mammary tumor in cell culture.; assay type: functional, cell-based
How it was run: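 Mouse mammary tumor FM3A cells in culture, used as a mammalian cytotoxicity control; EC50 determined.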

[4] = system: Mus musculus; test: in vivo antimalarial activity against Plasmodium berghei infected mice (Mus musculus) on intraperitoneal administration; assay type: functional; conditions: ip
How it was run: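 Mice infected with P. berghei NK 65. Compounds were prepared in olive oil at various concentrations and injected intraperitoneally into groups of five mice once daily on days 0–3, starting on the day of infection. Parasitemia was measured on day 4, and ED50/ED90 were calculated by the earlier protocol.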

[5] = system: Mus musculus; test: In vivo antimalarial activity against Plasmodium berghei infected mice (Mus musculus) on oral administration; assay type: functional
How it was run: (§1)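 Mice infected with P. berghei NK 65. Compounds were prepared in olive oil at various concentrations and given orally to groups of five mice once daily on days 0–3, starting on the day of infection. Parasitemia was read on day 4, and ED50/ED90 were derived by the earlier protocol.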

[6] = system: Mus musculus; test: in vivo antimalarial activity against Plasmodium berghei infected mice (Mus musculus) on oral administration; assay type: functional; how it was run: as §1

| Compound | EC50 [1] [nM] | Selectivity [2] | EC50 [3] [nM] | ED50 [4] [mg/kg] | ED90 [4] [mg/kg] | ED50 [5] [mg/kg] | ED90 [6] [mg/kg] |
| --- | --- | --- | --- | --- | --- | --- | --- |
| C1CCCCCC2(CCCCC1)OOCCCCCCCCOO2 | 1700 | 17 | 29000 |  |  |  |  |
| CC(C)(C)C1CCC2(CC1)OOCCCOO2 | 3 | 10000 | 30000 | 15 | 30 | 52 | 84 |
| CCCCCC1(CCCCC)OOCCCOO1 | 310 | 110 | 34000 | 30 | 58 |  |  |
| C1CCCCCC2(CCCCC1)OOCCCOO2 | 25 | 320 | 8000 | 12 | 20 | 20 | 40 |
| C1CCCCCC2(CCCCC1)OOCCCCOO2 | 100 | 170 | 17000 | 48 | 65 |  |  |
| C1CCCCCC2(CCCCC1)OOCCCCCCOO2 | 10 | 1600 | 16000 | 160 | > 200 |  |  |
| C1COOC2(OOC1)C1CC3CC(C1)CC2C3 | 50 | 1160 | 58000 | 100 |  |  |  |
| C[C@@H]1CC[C@H]2[C@@H](C)C(=O)O[C@@H]3O[C@@]4(C)CC[C@@H]1[C@]32OO4 [ARTEMISININ] | 10 | 1000 |  | 5 | 32 | 13 | 89 |
| CCCCCCC1(CCCCCC)OOCCCOO1 | 200 | 95 | 19000 | 60 | 91 |  |  |
| C1CCCCCC2(CCCCC1)OOCCCCCOO2 | 280 | 43 | 12000 |  |  |  |  |

From ChEMBL document CHEMBL1134771, “Synthesis and antimalarial activity of novel medium-sized 1,2,4,5-tetraoxacycloalkanes” (J Med Chem, 2001)
